Source: ChEMBL document CHEMBL1149243, “Lactams as EP4 prostanoid receptor agonists. 3. Discovery of N-ethylbenzoic acid 2-pyrrolidinones as subtype selective agents” (J Med Chem, 2004)

Legend:
[1] = Volume of distribution in Wistar Han rat at 1 mg/kg, iv; format: ADME, organism-based; design: dose 1 mg/kg, route intravenous; conditions: in vivo, read-out: Vbeta
In short: (§1)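 Single i.v. dose of 1.0 mg/kg lactam; parent compound in plasma quantified by LC-MS/MS with detection down to 0.1 ng/mL. Reported values are averages after i.v. dosing.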

[2] = biological target: T1, Prostaglandin E2 receptor EP4 subtype (Homo sapiens, UniProt P35408); assay: Functional activity at human EP4 receptor
T1 sequence (P35408 whole entry): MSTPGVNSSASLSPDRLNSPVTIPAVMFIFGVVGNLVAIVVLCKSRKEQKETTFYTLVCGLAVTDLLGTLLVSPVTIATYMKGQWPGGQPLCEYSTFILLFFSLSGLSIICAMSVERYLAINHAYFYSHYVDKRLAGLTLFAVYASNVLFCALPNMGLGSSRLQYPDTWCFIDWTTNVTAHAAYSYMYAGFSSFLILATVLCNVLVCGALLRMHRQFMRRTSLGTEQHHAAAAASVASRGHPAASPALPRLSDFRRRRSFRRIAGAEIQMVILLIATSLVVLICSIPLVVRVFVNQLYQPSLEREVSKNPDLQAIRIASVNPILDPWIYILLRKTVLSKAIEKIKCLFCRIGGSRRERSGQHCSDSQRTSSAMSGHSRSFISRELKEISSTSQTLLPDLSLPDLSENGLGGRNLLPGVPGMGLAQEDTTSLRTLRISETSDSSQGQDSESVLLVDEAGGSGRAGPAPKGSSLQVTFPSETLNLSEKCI

[3] = biological target: T2, Prostaglandin E2 receptor EP3 subtype (Homo sapiens, UniProt P43115); assay: Binding affinity to human EP3 receptor
T2 sequence (P43115 whole entry): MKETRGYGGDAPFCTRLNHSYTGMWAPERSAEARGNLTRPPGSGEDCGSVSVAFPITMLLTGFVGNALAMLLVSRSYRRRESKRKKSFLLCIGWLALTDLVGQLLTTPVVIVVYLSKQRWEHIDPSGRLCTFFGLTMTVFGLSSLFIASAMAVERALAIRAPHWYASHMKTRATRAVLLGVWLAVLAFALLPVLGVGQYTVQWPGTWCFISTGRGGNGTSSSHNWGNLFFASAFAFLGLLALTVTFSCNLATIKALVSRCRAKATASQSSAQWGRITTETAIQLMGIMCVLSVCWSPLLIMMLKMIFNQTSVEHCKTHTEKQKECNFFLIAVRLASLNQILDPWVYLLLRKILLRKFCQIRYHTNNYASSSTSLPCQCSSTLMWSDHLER

[4] = biological target: T3, Prostaglandin E2 receptor EP1 subtype (Homo sapiens, UniProt P34995); assay: Binding affinity to human EP1 receptor
T3 sequence (P34995 whole entry): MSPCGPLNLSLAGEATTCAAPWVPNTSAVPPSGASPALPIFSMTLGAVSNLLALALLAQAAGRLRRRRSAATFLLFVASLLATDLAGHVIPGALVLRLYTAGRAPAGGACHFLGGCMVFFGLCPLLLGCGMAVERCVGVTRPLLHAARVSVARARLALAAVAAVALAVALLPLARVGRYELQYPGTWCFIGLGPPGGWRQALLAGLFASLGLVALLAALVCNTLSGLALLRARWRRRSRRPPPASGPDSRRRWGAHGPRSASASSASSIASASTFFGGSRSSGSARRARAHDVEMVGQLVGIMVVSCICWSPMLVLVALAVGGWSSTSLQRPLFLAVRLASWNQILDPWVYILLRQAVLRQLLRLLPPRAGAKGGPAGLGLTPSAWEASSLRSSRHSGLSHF

[5] = biological target: T1, Prostaglandin E2 receptor EP4 subtype; assay: Binding affinity to human EP4 receptor
[6] = Half life in Wistar Han rat at 1 mg/kg, iv; format: ADME, organism-based; design: dose 1 mg/kg, route intravenous; conditions: in vivo; in short: as §1
[7] = Clearance in Wistar Han rat at 1 mg/kg, iv; format: ADME, organism-based; design: dose 1 mg/kg, route intravenous; conditions: in vivo; in short: as §1
[8] = biological target: Prostaglandin E2 receptor EP2 subtype (Homo sapiens, UniProt P43116); assay: Binding affinity to human EP2 receptor
Chain of Prostaglandin E2 receptor EP2 subtype (P43116 whole entry): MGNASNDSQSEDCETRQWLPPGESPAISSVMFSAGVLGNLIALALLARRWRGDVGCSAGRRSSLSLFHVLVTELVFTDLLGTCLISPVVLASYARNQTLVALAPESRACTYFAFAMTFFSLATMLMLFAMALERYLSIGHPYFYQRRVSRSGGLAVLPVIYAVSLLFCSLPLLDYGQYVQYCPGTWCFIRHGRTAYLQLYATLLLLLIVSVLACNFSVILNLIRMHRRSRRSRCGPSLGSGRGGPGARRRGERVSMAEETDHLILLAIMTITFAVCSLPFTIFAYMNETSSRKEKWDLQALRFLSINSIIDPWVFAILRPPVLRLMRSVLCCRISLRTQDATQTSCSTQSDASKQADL

Row | SMILES | Vd [1] [L/kg] | EC50 [2] | Ki [3] | Ki [4] [µM] | Ki [5] | half-life [6] [min] | clearance [7] [mL/min/kg] | Ki [8]
1 | CCCCC[C@H](O)/C=C/[C@H]1CCC(=O)N1CCCCOCC(=O)O | 1.5 | – | – | – | – | – | – | –
2 | O=C(O)c1ccc(CCN2C(=O)CC[C@@H]2/C=C/[C@@H](O)CCC2CCC2)cc1 | – | 0.2 nM (agonist) | 79 µM | – | 0.001 µM (antagonist) | – | – | 0.075 µM (antagonist)
3 | COCc1cccc(C[C@H](O)/C=C/[C@H]2CCC(=O)N2CCc2ccc(C(=O)O)cc2)c1 | – | 5.9 nM (agonist) | > 100 µM | – | 0.0007 µM (antagonist) | – | – | 2.5 µM (antagonist)
4 | CCCCC[C@H](O)/C=C/[C@H]1CCC(=O)N1CCSCCCC(=O)O | – | 17 nM (agonist) | 1.9 µM (antagonist) | – | 0.0038 µM (antagonist) | 45.6 | 10.5 | 4.7 µM (antagonist)
5 | CCCCC[C@H](O)/C=C/[C@H]1CCC(=O)N1CCc1ccc(C(=O)O)s1 | – | 12 nM (agonist) | > 100 µM | – | 0.0069 µM (antagonist) | – | – | 3.7 µM (antagonist)
6 | CCCCC[C@H](O)CC[C@H]1CCC(=O)N1CCc1ccc(C(=O)O)cc1 | 15.3 | 130 nM (agonist) | 90.3 µM | – | 0.017 µM (antagonist) | 210 | 50 | 0.035 µM (antagonist)
7 | CCCCC[C@H](O)/C=C/[C@H]1CCC(=O)N1CCCCCCC(=O)O | 6.9 | – | – | – | – | 52.2 | 91.7 | –

Further lines, results first:

Row | Vd [1] [L/kg] | EC50 [2] | Ki [3] | Ki [4] [µM] | Ki [5] | half-life [6] [min] | clearance [7] [mL/min/kg] | Ki [8] | SMILES
8 | – | 0.04 nM (agonist) | 54 µM | 18 | – | – | – | – | Cc1cc(Cl)ccc1-c1cccc([C@H](O)CC[C@H]2CCC(=O)N2CCc2ccc(C(=O)O)cc2)c1
9 | – | 11 nM (agonist) | 11 µM | > 100 | 0.0029 µM (antagonist) | 46.8 | 41.7 | – | CCCCC[C@H](O)/C=C/[C@H]1CCC(=O)N1CCc1ccc(C(=O)O)cc1
10 | – | 150 nM (agonist) | 77 µM | – | 0.018 µM (antagonist) | – | – | 0.22 µM (antagonist) | O=C(O)c1ccc(CCN2C(=O)CC[C@@H]2CC[C@@H](O)CCC2CCC2)cc1
